Published values of several laboratories.
Protocols differ between the studies behind these lines.
Read-out: metabolic stability
Sample: liver microsomes

SMILES | test system | conditions | microsomal CLint [µL/min/mg]
CONC(=O)c1cccc2c1cc(C)n2-c1nc2c(c(NCc3ccccc3)n1)CCCN2 | rat | 1 µM, pH 7.4 | 413
N#Cc1ccc(C[C@H](Nc2c(Nc3ccc(F)cc3)c(=O)c2=O)C(=O)N2CCc3ccccc32)cc1 | rat | 10 µM, pH 7.4 | 34.6
COc1ccc(Cn2cc(CO[C@@H]3O[C@H]4[C@H](OC[C@H]4O)[C@H]3O)nn2)cc1 | rat | – | < 14.4
CCOc1c([C@H](C)n2nc(C)c3c(N)ncnc32)cc(Cl)c(F)c1[C@@H]1CNC(=O)C1 | rat | 0.5 µM, pH 7.4 | 2.4
Cc1cccc(-c2nnc(N[C@@H](Cc3ccc(C#N)cc3)C(=O)N3CCc4ccccc43)o2)c1 | rat | 10 µM, pH 7.4 | 38.5
O=C(NCc1nc(-c2ccccc2)cs1)[C@H]1CCCN(C(=O)COCC(F)F)C1 | male Sprague-Dawley rat | 0.5 µM | 85
N#Cc1ccc(C[C@H](Nc2nnc(-c3ccc(Br)cc3)o2)C(=O)N2CCc3ccccc32)cc1 | rat | 10 µM, pH 7.4 | 25.7
COCC(=O)N1CCC[C@H](C(=O)NCc2nc(-c3ccc(-c4ccccc4)cc3)cs2)C1 | male Sprague-Dawley rat | 0.5 µM | 194
O=C(Nc1ccc(OC(F)(F)Cl)cc1)c1cnc(N2CC[C@@H](O)C2)c(-c2ccn[nH]2)c1 | rat | 1 µM, pH 7.4 | 12.9
N#Cc1ccc(C[C@H](Nc2nnc(-c3ccc(F)cc3)s2)C(=O)N2CCc3ccccc32)cc1 | rat | 10 µM, pH 7.4 | 35.9
CN1CCC[C@H](OCC(=O)N2CCC[C@H](C(=O)NCc3nc(-c4ccc(C(F)(F)F)cc4)cs3)C2)C1 | male Sprague-Dawley rat | 0.5 µM | 33
O=C1c2ccccc2C(=O)N1CCCN1CCN(C(c2ccc(F)cc2)c2ccc(F)cc2)CC1 | rat | 100 ng/mL | 101
COCC(=O)N1CCC[C@H](C(=O)NCc2nc(-c3ccc(OC)cc3)cs2)C1 | male Sprague-Dawley rat | 0.5 µM | 39
Cc1[nH]c(C)c(S(=O)(=O)Nc2ccc(C(F)(F)F)c(Cl)c2)c1C(=O)N(C)C | rat | – | 122
COCC(=O)N1CCC[C@H](C(=O)NCc2nc(-c3ccc(C)nc3)cs2)C1 | male Sprague-Dawley rat | 0.5 µM | 6.3
N#Cc1ccc(C[C@H](Nc2c(Nc3ccc(Br)cc3)c(=O)c2=O)C(=O)N2CCc3ccccc32)cc1 | rat | 10 µM, pH 7.4 | 18.1
Cc1[nH]c(C)c(S(=O)(=O)Nc2ccc(C(F)(F)F)c(Cl)c2Cl)c1C(=O)N1CCC(F)(F)C1 | rat | – | 21.8
